Sampled rows, rich in hits. Any-hit rate of the full collection: about 1.7%.
VIM-2 inhibitor: inhibitors of Pseudomonas aeruginosa VIM-2 metallo-beta-lactamase | 0.89% of 290,000 active | purified VIM-2, nitrocefin hydrolysis, epi-absorbance fluorescence | inhibition, % at 5.6 µM;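 active = inhibition above the mean of all tested compounds plus 3 SD, cutoff set per screening run, cut at about 7.5% in these data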;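 note: red hydrolysis product quenches plate fluorescence so inhibitors raise well fluorescence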
Neddyl block: cullin neddylation inhibition | P61081+Q13564 | TR-FRET cullin neddylation, biochemical | calls only at 25 µM | 0.58% of 360,000 active | AID 651699; in the data active = inhibition above about 36%
Target sequence (P61081 whole entry, looked up): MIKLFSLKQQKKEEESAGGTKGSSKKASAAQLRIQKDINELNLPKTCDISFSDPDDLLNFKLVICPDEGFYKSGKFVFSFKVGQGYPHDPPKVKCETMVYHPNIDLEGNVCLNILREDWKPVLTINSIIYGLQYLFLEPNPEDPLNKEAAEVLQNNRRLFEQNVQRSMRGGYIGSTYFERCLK
Target sequence (Q13564 whole entry, looked up): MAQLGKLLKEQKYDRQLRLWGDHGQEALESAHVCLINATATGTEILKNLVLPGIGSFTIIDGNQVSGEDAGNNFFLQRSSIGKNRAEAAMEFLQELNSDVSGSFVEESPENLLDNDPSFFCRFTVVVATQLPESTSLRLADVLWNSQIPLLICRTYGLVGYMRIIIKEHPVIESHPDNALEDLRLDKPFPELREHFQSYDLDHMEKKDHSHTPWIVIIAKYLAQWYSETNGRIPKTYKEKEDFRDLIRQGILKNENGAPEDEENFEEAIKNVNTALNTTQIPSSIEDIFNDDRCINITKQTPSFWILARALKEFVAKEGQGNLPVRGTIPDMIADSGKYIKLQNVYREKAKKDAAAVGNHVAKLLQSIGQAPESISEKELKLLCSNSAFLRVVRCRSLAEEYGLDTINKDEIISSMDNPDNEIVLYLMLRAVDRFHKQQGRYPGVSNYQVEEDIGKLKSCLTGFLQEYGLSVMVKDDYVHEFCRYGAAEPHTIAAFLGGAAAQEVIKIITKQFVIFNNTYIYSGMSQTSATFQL
IMP-1 inhibitor: blocks Pseudomonas aeruginosa IMP-1 metallo-beta-lactamase; purified IMP-1, nitrocefin hydrolysis, epi-absorbance fluorescence; inhibition, % at 5.6 µM; 0.45% of 290,000 active; AID 1556;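 active = inhibition above the mean plus 3 SD of all compounds in the same screening run, cut at about 4.5% in these data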
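Material – recombinant IMP-1 enzyme, purified · Amount – IMP-1 0.2 nM before substrate addition · Medium – HEPES buffer pH 7.1 with ZnSO4 and Brij 35 · Timing – 25 °C, 15 min preincubation, 25 min reaction · Measured by – plate fluorescence quenching by hydrolysis product, ex 480/em 530 nm · Read-out – percent enzyme inhibition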
PolyA inh: yeast polyadenylation inhibition. S. cerevisiae SKY197-pL101 polyadenylation reporter, beta-gal luminescence; efflux-impaired pdr1/pdr3 knockout yeast; score 100 = 6 SD above DMSO. AID 1875. 0.02% of 300,000 active. activity score, % at 12 µM;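 active = lowest replicate activity score at least 50, where 100 means six control SD above control mean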;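 note: yeast exposed to compound for 9 h at 30 °C; higher score means more reporter readthrough which indicates perturbed polyadenylation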
procasp3 activ: procaspase-3 (human) activation; recombinant procaspase-3 D3A, Ac-DEVD-pNA absorbance 405 nm; activation, % at 8.5 µM; 0.11% of 330,000 active; AID 463141;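 active = activation above the mean of all tested compounds plus 3 SD, cut at about 21% in these data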
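Assay system – Procaspase-3 D3A mutant · Benchmarks – DMSO low control, extra-enzyme high control · Technique – 405 nm absorbance of p-nitroaniline, reads at 0 and 120 min · Doses – 8.5 µM nominal · Measure – % activation between DMSO and enzyme-spiked controls · Also added – Ac-DEVD-pNA chromogenic peptide substrate · Schedule – 1 h compound preincubation, 2 h substrate hydrolysis at 25 °C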
proCasp7 act: activates human procaspase-7, counter-screen for procaspase-3 activators; activation, % at 8.5 µM; recombinant procaspase-7, Ac-DEVD-pNA absorbance 405 nm; D23A/D198A/D206A triple mutant, cannot self-cleave; scale: DMSO 0, 5 µM enzyme 100; 0.093% of 330,000 active;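 active = percent activation above the screen-wide mean plus 3 SD, cut at about 25% in these data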
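Assay system: Uncleavable procaspase-7 mutant enzyme / Input: 2 µM procaspase-7 mutant as dispensed / Dosing: single nominal 8.5 µM compound dose, 0.8% DMSO final / Timing: 1 h enzyme–compound preincubation and 2 h substrate reaction, both 25 °C / Detection: p-Nitroaniline absorbance at 405 nm, read at 0 and 120 min / Replication: singlicate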
A number is an active result; . = inactive; / = not tested or not shown; + = active, no number.

SMILES	VIM-2 inhibitor	Neddyl block	IMP-1 inhibitor	PolyA inh	procasp3 activ	proCasp7 act
CCC(NC(=O)c1cc(COc2ccc(OC)cc2Cl)on1)c1ccncc1 (stereo unspecified)	.	.	.	.	.	.
Cc1nc2ccccc2c2oc(C(=O)N3CCN(C(=O)c4ccco4)CC3)cc12	8.8	.	.	.	.	.
Cc1cc(NS(=O)(=O)c2ccc(NC(NC(=O)C(C(F)(F)F)C(F)(F)F)(C(F)(F)F)C(F)(F)F)cc2)no1	.	.	.	/	/	/
O=C(O)c1cccc(NC(=O)C2CCCO2)c1 (stereo unspecified)	.	.	.	.	.	.
O=c1/c(=C/c2ccco2)sc2nc(-c3ccccc3Br)nn12	.	.	5.2	/	.	.
CS(=O)(=O)Nc1ccccc1C(=O)NCCSCc1ccccc1	.	/	.	.	.	.
Cc1ccccc1C(=O)NCCCNC(=O)c1ccccc1C	/	.	/	.	.	.
CCC(C)Sc1cc(C)c(C#N)c2nc3ccccc3n12 (stereo unspecified)	10	/	.	.	.	.
O=C(CCCn1c(=S)[nH]c2cc3c(cc2c1=O)OCO3)NCc1ccccc1Cl	.	.	14	.	.	.
CCCN1CCc2c(sc(NC(=O)c3ccc(S(=O)(=O)N(C)c4ccccc4)cc3)c2C(=O)NC)C1	.	.	9.6	.	.	.
CCSc1nnc2n(N)c(=O)c3ccccc3n12	.	/	.	/	/	/
CCOc1ccc(N2CSC(=S)N(c3ccc(OCC)cc3)C2)cc1	.	.	4.7	.	.	.
COc1ccc(-c2nn3c(-c4ccccn4)nnc3s2)cc1OC	12.2	.	.	.	.	.
CC(C)(C)C(=O)NC(=S)N1CCCC1	.	.	.	.	.	.
Cc1ccc(-c2c3c([nH]c(=S)c2C#N)CCCC3)o1	.	.	9.7	.	.	.
CN(C)c1ccc(/C=C/C(=O)c2cccnc2)cc1	.	.	7.8	.	.	.
Cc1ccc2oc(=O)c3cc(C(=O)NCCCN4CCCCCC4)sc3c2c1	9.6	.	.	.	.	.
O/N=C/c1ccc2cccc(OCc3ccccc3)c2n1	.	/	.	.	.	.
O=C1c2cnc3nc(SCc4ccccc4)nn3c2CC2c3ccccc3CCN12 (stereo unspecified)	.	.	.	114	.	.
NC(=O)CC1Nc2cccc3cccc(c23)NC1=O (stereo unspecified)	8.1	.	9.1	.	.	.
O=C1OC(c2ccccc2)c2ccc3ccccc3c21 (stereo unspecified)	9.5	.	.	.	.	.
O=[N+]([O-])c1ccc(Cl)cc1P(=O)(O)c1cc(Cl)ccc1[N+](=O)[O-]	/	.	/	/	/	/
CN1CCN(c2nnc(-c3ccc(Cl)cc3)c3ccccc23)CC1	10	.	.	.	.	.
Cn1cc(C(=O)C(F)(F)F)c2ccccc21	.	.	5.8	.	.	.
Cc1ccc(C(=O)Nc2sc3c(c2C(=O)O)CCCC3)o1	.	+	.	.	.	.
SMILES	VIM-2 inhibitor	Neddyl block	IMP-1 inhibitor	PolyA inh	procasp3 activ	proCasp7 act
CC(Nc1nc(N2CCN(S(C)(=O)=O)CC2)nc2ccccc12)c1ccccc1 (stereo unspecified)	.	/	4.5	.	.	.
Cc1ccnc(NS(=O)(=O)c2cccs2)c1	.	.	.	.	.	.
Cc1cc(C2C(=O)CC(=O)CC2c2ccccc2)on1 (stereo unspecified)	.	.	7.7	.	.	.
CC(C)NC(=O)C(=O)c1cn(C)c2ccccc12	.	.	.	.	.	.
COCCN(CC(=O)Oc1ccccc1P(=O)(OC)OC)Cc1ccccc1	.	.	.	.	.	.
CC(=O)N1CCCC(C(=O)c2ccc3c4c(cccc24)CC3)C1 (stereo unspecified)	.	/	.	.	.	.
O=C(Nc1cccc2c1C(=O)NC2=O)c1cccc(N2C(=O)CCC2=O)c1	.	.	8.8	.	.	.
COc1ccc(C(=O)N/N=C\c2coc3ccc(C)cc3c2=O)cc1	.	.	8.7	.	.	.
CCOC(=O)N1CCC(=NNc2ccc(S(=O)(=O)N3CCOCC3)cc2[N+](=O)[O-])CC1	.	.	.	.	.	.
OCCSc1nc(-c2cccnc2)nc2ccccc12	7.7	.	.	.	.	.
CN1C(=O)c2cccc3c(S(=O)(=O)Nc4ccc(O)c(C(=O)O)c4)ccc1c23	12	.	.	.	.	.
CCCCOc1ccc(C(=O)N2CCN(c3ccc(N4CCOCC4)nn3)CC2)cc1	/	+	/	.	.	.
COCC(=O)Nc1sc2c(c1C(=O)OC)CCCC2	.	.	.	.	.	.
CN(C)CCCNCCCCNC(=O)/C=N/O	.	.	.	.	.	.
CCCn1c2ccccc2c2nnc(SCCN3CCOCC3)nc21	.	.	.	.	.	.
O=C(c1cccc(Cl)c1)N1CCN(C2CCCCC2)CC1	.	.	.	.	.	.
COC(=O)c1cc(C(=O)OC)cc(N2C(=O)CC(NNC(=O)c3ccccc3Cl)C2=O)c1 (stereo unspecified)	9.6	.	.	.	.	.
Cc1ccc(-c2c(C(=O)O)c(C(=O)O)c3n2CCC3)cc1	9.8	.	.	/	.	.
CC(C)(C)NC(=O)N1CCN(c2nc3ccc(Cl)cc3s2)CC1	.	.	.	.	.	.
O=C(CN1CCc2ccccc21)Nc1ccc2c(c1)OCO2	.	.	.	.	.	.
CCOC(=O)C(NC=O)(NC(C)(C)C)C(=O)OCC	.	.	4.8	.	.	.
COC(=O)C1CCC(=S)N1C(=O)c1ccccc1 (stereo unspecified)	.	.	20	.	.	.
CN(C)CCCNCCCNC(=O)/C=N/O	.	.	4.6	.	.	.
O=C(CCc1nnc(CCC2CCCCC2)o1)NCCc1ccccn1	.	.	.	.	.	.
Cc1ccc2nc(-c3ccc(NS(=O)(=O)c4ccc(F)c(F)c4)cc3)sc2c1	.	/	.	.	.	.
C=CCOc1c(CNc2ccc3[nH]c(=O)[nH]c3c2)cccc1OC	.	.	.	.	.	.
Cc1cccc(CC(=O)Nc2ccc(C(=O)N3CCCCC3)cc2)c1	.	.	.	.	.	.
Nc1c(C(=O)c2ccccc2)sc2nsc(SCCN3CCCC3)c12	8.3	.	.	.	.	.
CCOc1ccccc1C(=O)N/N=C/c1cccc2cccnc12	9.2	.	.	.	.	.
CCN1/C(=C/C=C/c2oc3ccc(-c4ccccc4)cc3[n+]2CC)Oc2ccc(-c3ccccc3)cc21	.	.	4.6	.	.	.

Source: PubChem BioAssay
